Measurements of several laboratories.
Protocols differ between the studies behind these lines. Converted amounts (≈) assume the structure as drawn.

O=C(N[C@H](CO)[C@H](O)c1ccc([N+](=O)[O-])cc1)C(Cl)Cl
MIC (Bacillus; microbial growth, broth dilution; ATCC27859; 18 h): 0.98 µg/mL (≈ 3.03 µM)

C[n+]1ccc(/C=C2\Sc3ccccc3N2CCCN2CCCCC2)c2ccccc21.[I-]
MIC (Pseudomonas aeruginosa; microbial growth, broth dilution; ATCCBAA2108; drug-resistant strain): 64 µg/mL

CCCCCOc1ccc(-c2cc(-c3ccc(C(=O)N[C@H]4C[C@@H](O)[C@@H](O)NC(=O)[C@@H]5[C@@H](O)[C@@H](C)CN5C(=O)[C@H]([C@H](O)CC(N)=O)NC(=O)[C@H]([C@H](O)[C@@H](O)c5ccc(O)c(OS(=O)(=O)O)c5)NC(=O)[C@@H]5C[C@@H](O)CN5C(=O)[C@H]([C@@H](C)O)NC4=O)cc3)no2)cc1
inhibition (Kluyveromyces marxianus; biofilm formation; 1 µg/mL): 53%

CC[C@H](C)[C@H]1C(=O)N2CCC[C@H]2C(=O)O[C@H](C(C)(C)C)C[C@@H](C)C[C@H](O)[C@H](C)C2=N[C@@H](CCC(=O)N[C@@H](Cc3ccc(OC)cc3)C(=O)N(C)[C@@H](C)C(=O)N1C)CS2
IC50 (Zika virus; viral replication; Huh7.5; 24 h): 0.015 µM

COC(=O)c1cc(-c2cccc(NC(=O)Nc3ccc(Cl)c(C(F)(F)F)c3)c2)on1
MIC (Mycobacteroides abscessus; microbial growth, broth dilution; ATCC19977; 48 h): > 64 µg/mL

CC1CCN(CCCN2/C(=C/c3cc[n+](C)c4ccccc34)Sc3ccccc32)CC1.[I-]
MIC (Pseudomonas aeruginosa; microbial growth, broth dilution; ATCCBAA2108; drug-resistant strain): 16 µg/mL

COC(=O)c1cc(-c2cccc(NC(=O)Nc3ccc(F)c(F)c3)c2)on1
MIC (Mycobacteroides abscessus; microbial growth, broth dilution; ATCC19977; 48 h): > 64 µg/mL

O=C(N[C@H](CO)[C@H](O)c1ccc([N+](=O)[O-])cc1)C(Cl)Cl
MIC (Bacillus; microbial growth, broth dilution; ATCC27859): 0.98 µg/mL (≈ 3.03 µM)

CCOC(=O)c1cc(-c2cccc(NC(=O)Nc3ccc(Cl)c(Cl)c3)c2)on1
MIC (Mycobacteroides abscessus; microbial growth, broth dilution; ATCC19977; 48 h): > 64 µg/mL

[2H]C([2H])(c1cc(F)c(F)cc1F)n1c(=O)n(Cc2ncn(C)n2)c(=O)[nH]/c1=N\c1cc2cn(C)nc2cc1Cl
EC50 (Alphacoronavirus 1; viral replication, inhibitor, qPCR; CRFK): ~50 µM
